Measured values: ChEMBL document CHEMBL4311975, “Exploration of the antibiotic potentiating activity of indolglyoxylpolyamines” (Eur J Med Chem, 2019)
Values after ≈ are worked out from the molar mass of the structure shown.

Key:
[1] = system: Staphylococcus aureus; experiment: Antibacterial activity against Staphylococcus aureus ATCC 25923 assessed as growth inhibition incubated for 18 hrs by broth dilution method; type: functional; settings: ATCC 25923, 18 h
How it was run: (§1)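 Broth microdilution following CA-SFM recommendations. Inoculum was 10^5 CFU in Mueller-Hinton broth with two-fold serial drug dilutions. Plates were incubated 18 h at 37 °C. MIC was the lowest concentration giving complete inhibition of visible growth. Values are means, n = 3.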

[2] = system: Staphylococcus intermedius; experiment: Antibacterial activity against Staphylococcus intermedius 1051997 assessed as growth inhibition incubated for 18 hrs by broth dilution method; type: functional; settings: Staphylococcus intermedius, 1051997, 18 h; how it was run: as §1
[3] = system: Pseudomonas aeruginosa; experiment: Antibacterial activity against Pseudomonas aeruginosa ATCC 27853 assessed as growth inhibition incubated for 18 hrs by broth dilution method; type: functional; how it was run: as §1
[4] = system: Escherichia coli; experiment: Antibacterial activity against Escherichia coli ATCC 25922 assessed as growth inhibition incubated for 18 hrs by broth dilution method; type: functional; how it was run: as §1
[5] = system: Klebsiella pneumoniae; experiment: Antibacterial activity against Klebsiella pneumoniae ATCC 700603 assessed as growth inhibition incubated for 18 hrs by resazurin dye based assay; type: functional
How it was run: (§2)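 Overnight cultures were diluted 40-fold in MHB and grown 1.5–2 h at 37 °C to mid-log phase. Cells were added at 5×10^5 CFU/mL final to two-fold compound dilutions (0.008–32 μg/mL final), in duplicate, for 18 h at 37 °C. Resazurin (0.001% final) was added for 2 h and MIC read by eye. Means, n = 2.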

[6] = system: Acinetobacter baumannii; experiment: Antibacterial activity against Acinetobacter baumannii ATCC 19606 assessed as growth inhibition incubated for 18 hrs by resazurin dye based assay; type: functional; settings: ATCC 19606 = CIP 70.34 = JCM 6841, 18 h; how it was run: as §2
[7] = system: Candida albicans; experiment: Antifungal activity against Candida albicans ATCC 90028 assessed as growth inhibition incubated for 36 hrs by resazurin dye based assay; type: functional; settings: ATCC 90028, 36 h
How it was run: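 Yeast was grown 3 days on YPD agar at 30 °C. Colonies were suspended and diluted in YNB broth to 2.5×10^3 CFU/mL, then added to two-fold compound dilutions (0.008–32 μg/mL final), in duplicate. Plates stood 36 h at 35 °C without shaking. Means, n = 2.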

[8] = system: Cryptococcus neoformans; experiment: Antifungal activity against Cryptococcus neoformans ATCC 208821 assessed as growth inhibition incubated for 36 hrs by resazurin dye based assay; type: functional; settings: ATCC 208821, 36 h
How it was run: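 Cryptococcus was grown 3 days on YPD agar at 30 °C, suspended, and diluted in YNB broth to 2.5×10^3 CFU/mL. Cells were exposed to 0.008–32 μg/mL compound (final), in duplicate, for 36 h at 35 °C without shaking. Resazurin (0.006% final) was added for a further 3 h. MIC was read from absorbance at OD570–600. Means, n = 2.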

[9] = system: Pseudomonas aeruginosa; experiment: Potentiation of doxycycline-induced antibacterial activity against Pseudomonas aeruginosa ATCC 27853 assessed as concentration required to restore 2 ug/ml doxycycline activity measured after 18 hrs; type: functional
How it was run: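 Inoculum was 5×10^5 CFU in MHB with two-fold serial dilutions of adjuvant plus fixed doxycycline at 2 μg/mL. […] Repeated independently in triplicate.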

[10] = system: L6; experiment: Cytotoxicity against rat L6 cells measured after 72 hrs by alamar blue assay; type: cell-based; settings: L6, 72 h
How it was run: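 Rat L6 myoblasts, 4×10^4/well in RPMI 1640 with L-glutamine and 10% FBS, received seven 3-fold dilutions (90 to 0.123 μg/mL) for 72 h. Alamar Blue was added for 2 h and fluorescence read at ex 536/em 588 nm. Podophyllotoxin served as reference. Means, n = 2.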

[11] = Cytotoxicity against human HEK293 cells measured after 20 hrs by resazurin dye based fluorescence assay; type: cell-based
How it was run: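 HEK293 cells, 5,000/well in DMEM with 10% FBS, were exposed to compound for 20 h at 37 °C, 5% CO2. Resazurin (100 μM final) was added for 3 h, then fluorescence read at ex 560/em 590. Signal was normalised to tamoxifen (74 μg/mL, 0%) and untreated growth (100%), and CC50 came from dose-response fitting. Top dose 32 μg/mL. Means, n = 2.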

[12] = Hemolytic activity against Sprague-Dawley rat RBC assessed as release of hemoglobin at 50 uM incubated for 1 hr relative to control; type: ADME, cell-based, Erythrocyte; settings: red blood cells (erythrocytes), read-out: Activity
How it was run: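 Fresh Sprague-Dawley rat erythrocytes were washed in saline and resuspended at 2% v/v. Cells were incubated with compound in DMSO/PBS for 1 h at 37 °C, then centrifuged at 200 g, and supernatant absorbance read at 540 nm. Results were normalised to DMSO/PBS (0%) and 0.1% Triton X-100 (100%). Single-point testing used 50 μM; HC50 came from 10-point curves. Means of three experiments.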

[13] = Klebsiella pneumoniae, 700603, 18 h

Molecule	MIC [1]	MIC [2]	MIC ([3]; ATCC 27853, 18 h)	MIC ([4]; ATCC 25922, 18 h)	MIC [5, 13]	MIC [6]	MIC [7]	MIC [8]	Activity [9]	IC50 [10]	CC50 at 20 h [11]	hemolysis at 1 h, 50 µM [12]	MIC [3]	MIC [4]	MIC [5]
COc1ccc2[nH]cc(C(=O)C(=O)NCCCNCCCCNCCCNC(=O)C(=O)c3c[nH]c4ccc(OC)cc34)c2c1	100 µM (≈ 60.5 µg/mL)	50 µM (≈ 30.2 µg/mL)	> 200 µM	> 200 µM	> 38.4 µM	> 38.4 µM	> 38.4 µM	19.2 µM	12.5 µM	56 µM	> 38.4 µM	0%			
O=C(NCCCNCCCCNCCCNC(=O)C(=O)c1c[nH]c2cc(Cl)ccc12)C(=O)c1c[nH]c2cc(Cl)ccc12.O=C(O)C(F)(F)F.O=C(O)C(F)(F)F	6.25 µM	3.12 µM	100 µM	50 µM	38.1 µM	38.1 µM	38.1 µM	4.8 µM	6.25 µM	33.2 µM	19.1 µM	11.6%			
O=C(NCCCNCCCCNCCCNC(=O)C(=O)c1c[nH]c2ccccc12)C(=O)c1c[nH]c2ccccc12	> 100 µM	> 100 µM	> 100 µM	> 100 µM	> 41.4 µM	> 41.4 µM	> 41.4 µM	10.3 µM	>50 µM	60 µM	> 41.5 µM	0%			
COc1cc([C@@H]2c3cc4c(cc3[C@H](O)[C@H]3COC(=O)[C@H]23)OCO4)cc(OC)c1OC [PODOFILOX]										0.018 µM					
CN[C@@H]1[C@H](O[C@H]2[C@H](O[C@H]3[C@H](O)[C@@H](O)[C@H](N=C(N)N)[C@@H](O)[C@@H]3N=C(N)N)O[C@@H](C)[C@]2(O)C=O)O[C@@H](CO)[C@H](O)[C@H]1O [STREPTOMYCIN]	21.5 µM (≈ 12.5 µg/mL)	10.7 µM (≈ 6.22 µg/mL)	21.5 µM (≈ 12.5 µg/mL)	21.5 µM (≈ 12.5 µg/mL)											
O=C(NCCCNCCCCNCCCNC(=O)C(=O)c1c[nH]c2c(Cl)cccc12)C(=O)c1c[nH]c2c(Cl)cccc12.O=C(O)C(F)(F)F.O=C(O)C(F)(F)F	50 µM		200 µM	200 µM	> 38.1 µM	> 38.1 µM	> 38.1 µM	19.1 µM	25 µM	7.47 µM	31.6 µM	1.1%			
COC(=O)c1ccc2[nH]cc(C(=O)C(=O)NCCCNCCCCNCCCNC(=O)C(=O)c3c[nH]c4ccc(C(=O)OC)cc34)c2c1.O=C(O)C(F)(F)F.O=C(O)C(F)(F)F	100 µM	6.25 µM	200 µM	200 µM	> 36 µM	> 36 µM	> 36 µM	> 36 µM	25 µM	41.8 µM	> 36 µM	0%			
O=C(NCCCNCCCCNCCCNC(=O)C(=O)c1c[nH]c2cc(C(F)(F)F)ccc12)C(=O)c1c[nH]c2cc(C(F)(F)F)ccc12.O=C(O)C(F)(F)F.O=C(O)C(F)(F)F	50 µM	50 µM	200 µM	100 µM	35.2 µM	> 35.2 µM	35.2 µM	4.4 µM	100 µM	31.4 µM	3.36 µM	3.2%			
O=C(NCCCNCCCCNCCCNC(=O)C(=O)c1c[nH]c2ccc(Cl)cc12)C(=O)c1c[nH]c2ccc(Cl)cc12.O=C(O)C(F)(F)F.O=C(O)C(F)(F)F	> 200 µM		> 100 µM	> 200 µM	> 38 µM	> 38 µM	38 µM	> 38 µM	14.9 µM	19.8 µM	4.73 µM	0%			
COLISTIN													1 µM	2 µM	0.25 µg/mL
OC(Cn1cncn1)(Cn1cncn1)c1ccc(F)cc1F [FLUCONAZOLE]							0.125 µg/mL	8 µg/mL							
